Reference: ChEMBL document CHEMBL4033792, “Structure-Activity Relationship in Monosaccharide-Based Toll-Like Receptor 4 (TLR4) Antagonists” (J Med Chem, 2018)
Activity calls are given as the source filed them. The calls are words filed in the database; no cut-off is given here.

Experiments:
THP-1 [1] = assay: Cytotoxicity against human THP1 cells assessed as reduction in cell viability up to 10 uM after 24 hrs in absence of LPS by MTT asssay; type: cell-based; conditions: thp-1, 24 h
Method in brief: (§1)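 THP-1 monocytes in RPMI with 10% heat-inactivated FBS, used at 0.5 × 10^6 cells/mL. Cells exposed to compounds at 0–10 μM, with or without LPS (100 ng/mL), for up to 24 h. Viability read by MTT assay.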

[2] = molecular target: Toll-like receptor 4 (Mus musculus) (UniProt Q9QUK6); assay: Agonist activity at TLR4 in mouse RAW blue cells assessed as increase in NF-kappaB activation-mediated SEAP production up to 10 uM measured after 20 hrs by SEAP reporter gene assay
Toll-like receptor 4 = Toll-like receptor 4 (Homo sapiens, UniProt O00206); assay: Antagonist activity at human TLR4 expressed in HEK blue cells assessed as inhibition of LPS-induced NF-kappaB activation-mediated SEAP production preincubated for 30 mins followed by LPS addition measured after overnight incubation in absence of light by NF-kappaB reporter gene assay; type: cell-based
Method in brief: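 HEK-Blue hTLR4 cells (stably expressing hTLR4, hMD-2, hCD14 and an NF-κB/AP-1-driven SEAP reporter) seeded at 4 × 10^4/well, incubated overnight at 37 °C. Compound (in water or DMSO–H2O 1:1) added 30 min before 100 ng/mL E. coli O55:B5 LPS, then overnight incubation. Supernatant SEAP read with pNPP, 2–4 h in the dark at room temperature, OD 405 nm. Normalized to LPS alone; four-parameter logistic fit for IC50; ≥3 independent experiments.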

THP-1 [3] = assay: Cytotoxicity against human THP1 cells assessed as reduction in cell viability up to 10 uM after 24 hrs in presence of LPS by MTT asssay; type: cell-based; conditions: thp-1, 24 h; method in brief: as §1
[4] = Cytotoxicity against HEK-Blue cells assessed as reduction in cell viability at 10 uM after overnight incubation by MTT assay; type: cell-based; conditions: human
Method in brief: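 MTT viability assay in HEK-Blue hTLR4 cells seeded at 4 × 10^4/well in phenol red-free DMEM and incubated overnight. Cells then treated overnight with the highest compound concentration used in the activity assays (10 μM). MTT (5 mg/mL in PBS) added for 3 h; formazan dissolved in 0.1 N HCl/2-propanol; absorbance 570 nm. Normalized to untreated (PBS) control; mean ± SEM of three independent experiments.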

[5] = molecular target: Toll-like receptor 4 (Mus musculus) (UniProt Q9QUK6); assay: Antagonist activity at TLR4 in mouse RAW blue cells assessed as inhibition of LPS-induced NF-kappaB activation-mediated SEAP production preincubated for 30 mins followed by LPS addition measured after 16 hrs by NF-kappaB reporter gene assay
[6] = molecular target: Toll-like receptor 4 (Mus musculus) (UniProt Q9QUK6); assay: Antagonist activity at TLR4 in mouse RAW blue cells assessed as inhibition of LPS-induced NF-kappaB activation-mediated SEAP production up to 10 uM preincubated for 30 mins followed by LPS addition measured after 16 hrs by NF-kappaB reporter gene assay

Sequence of Toll-like receptor 4 (O00206 whole entry): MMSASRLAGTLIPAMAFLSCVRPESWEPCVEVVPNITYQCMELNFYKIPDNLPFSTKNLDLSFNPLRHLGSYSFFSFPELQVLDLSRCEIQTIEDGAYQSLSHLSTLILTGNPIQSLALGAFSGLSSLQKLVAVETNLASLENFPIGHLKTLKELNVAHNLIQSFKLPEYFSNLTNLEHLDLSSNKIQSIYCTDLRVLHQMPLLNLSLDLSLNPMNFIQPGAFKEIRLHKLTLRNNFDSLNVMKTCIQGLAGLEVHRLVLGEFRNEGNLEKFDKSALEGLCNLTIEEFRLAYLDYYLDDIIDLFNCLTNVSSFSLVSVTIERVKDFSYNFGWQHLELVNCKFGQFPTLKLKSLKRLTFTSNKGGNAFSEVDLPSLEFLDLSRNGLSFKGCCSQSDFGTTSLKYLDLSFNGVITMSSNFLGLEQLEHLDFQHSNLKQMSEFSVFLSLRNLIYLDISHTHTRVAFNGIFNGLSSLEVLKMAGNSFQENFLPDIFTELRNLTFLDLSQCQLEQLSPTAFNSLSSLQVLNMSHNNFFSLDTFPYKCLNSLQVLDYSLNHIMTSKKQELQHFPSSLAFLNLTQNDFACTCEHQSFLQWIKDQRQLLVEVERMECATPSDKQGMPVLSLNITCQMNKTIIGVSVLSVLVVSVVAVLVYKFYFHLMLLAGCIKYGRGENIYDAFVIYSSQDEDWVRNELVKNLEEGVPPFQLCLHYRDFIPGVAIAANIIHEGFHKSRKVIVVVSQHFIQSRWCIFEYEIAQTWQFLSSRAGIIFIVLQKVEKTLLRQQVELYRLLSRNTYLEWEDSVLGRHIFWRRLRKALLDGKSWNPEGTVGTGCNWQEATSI
Sequence of Toll-like receptor 4 (Mus musculus) (Q9QUK6 whole entry, looked up): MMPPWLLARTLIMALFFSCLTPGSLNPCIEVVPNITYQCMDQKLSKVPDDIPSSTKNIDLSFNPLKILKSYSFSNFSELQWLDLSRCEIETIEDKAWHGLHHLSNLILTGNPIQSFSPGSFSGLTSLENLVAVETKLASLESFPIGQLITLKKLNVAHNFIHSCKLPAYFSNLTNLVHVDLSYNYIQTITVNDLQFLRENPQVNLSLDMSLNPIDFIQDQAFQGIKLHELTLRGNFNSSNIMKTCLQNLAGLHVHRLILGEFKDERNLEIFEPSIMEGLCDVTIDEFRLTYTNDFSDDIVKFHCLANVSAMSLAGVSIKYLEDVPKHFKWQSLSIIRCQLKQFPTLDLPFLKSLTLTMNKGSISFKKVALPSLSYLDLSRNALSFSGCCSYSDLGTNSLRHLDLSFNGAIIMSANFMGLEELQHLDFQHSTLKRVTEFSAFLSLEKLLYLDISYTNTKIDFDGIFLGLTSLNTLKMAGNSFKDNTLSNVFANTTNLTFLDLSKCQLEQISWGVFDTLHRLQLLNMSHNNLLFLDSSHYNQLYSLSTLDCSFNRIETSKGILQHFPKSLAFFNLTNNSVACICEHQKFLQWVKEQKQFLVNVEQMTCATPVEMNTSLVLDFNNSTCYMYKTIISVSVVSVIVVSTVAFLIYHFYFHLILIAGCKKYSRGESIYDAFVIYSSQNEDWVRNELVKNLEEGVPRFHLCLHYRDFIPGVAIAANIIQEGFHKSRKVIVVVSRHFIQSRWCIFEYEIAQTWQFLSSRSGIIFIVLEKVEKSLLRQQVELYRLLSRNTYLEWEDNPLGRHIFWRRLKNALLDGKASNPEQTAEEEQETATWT

Row | SMILES | Activity (THP-1 [1]) | Activity [2] | IC50 (Toll-like receptor 4) [µM] | inhibition (Toll-like receptor 4) | Activity (THP-1 [3]) | Activity [4] | IC50 [5] [µM] | inhibition [6]
1 | CCCCCCCCCCCC(=O)N[C@H]1[C@@H](OP(=O)([O-])O)O[C@H](CO)[C@@H](OP(=O)([O-])O)[C@@H]1OC(=O)CCCCCCCCCCC.[Na+].[Na+] | Non-Toxic | Not Active | 0.63 | Dose-dependent effect | Non-Toxic | Non-Toxic | 1.7 | 
2 | CCCCCCCCCCCCCCCC(=O)N[C@H]1[C@@H](OP(=O)([O-])O)O[C@H](CO)[C@@H](OP(=O)([O-])O)[C@@H]1OC(=O)CCCCCCCCCCCCCCC.[Na+].[Na+] | Non-Toxic | Not Active |  |  | Non-Toxic | Non-Toxic |  | inactive
3 | CCCCCCCCCCCCCC(=O)N[C@H]1[C@@H](OP(=O)(O)O)O[C@H](CO)[C@@H](OP(=O)(O)O)[C@@H]1OC(=O)CCCCCCCCCCCCC | Non-Toxic | Not Active | 2 | Dose-dependent effect | Non-Toxic |  | 7.7 | 
4 | CCCCCCCCCC(=O)N[C@H]1[C@@H](OP(=O)([O-])O)O[C@H](CO)[C@@H](OP(=O)([O-])O)[C@@H]1OC(=O)CCCCCCCCC.[Na+].[Na+] | Non-Toxic | Not Active | 5.45 | Dose-dependent effect | Non-Toxic | Non-Toxic | 42 | 
